In PMC7126328 (Bioorganic & Medicinal Chemistry, 2013):
Values joined by “and” are separate entries in the source; they are usually repeats but may differ in a detail not shown here. Equal entries are not always repeated.

Legend:
E. coli/pRAC-gfp [1] = test: microbe, parasite or virus in culture; conditions: Escherichia coli, read-out: Inhibition/induction of the synthesis of the reporter protein GFP, E. coli/pRAC-gfp
E. coli/pET36b-gfp [2] = conditions: for Toxic and mutagenic effects on indicator cells E. coli/pET36b-gfp (in words): 150 μM; for The value of the fluorescence of GFP synthesized in biosensor cells, Biosensor E. coli/pET36b-gfp: 150 μM compound in culture medium, IPTG 1 mM
E. coli/pET36b-gfp [3] = test: microbe, parasite or virus in culture; conditions: Escherichia coli, read-out: Inhibition/induction of the synthesis of the reporter protein GFP, E. coli/pET36b-gfp
E. coli/pRAC-gfp [4] = conditions: for Toxic and mutagenic effects on indicator cells E. coli/pRAC-gfp (in words): 150 μM; for The value of the fluorescence of GFP synthesized in biosensor cells, Biosensor E. coli/pRAC-gfp: 150 μM compound in culture medium, 1.5 h
[5] = MTT cell viability assay, U-937; assay type: cell-based; conditions: human, U-937 cells (monocytes)
In short: (§1)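 Test compound, dissolved in DMSO, was added and cells were cultured for 72 h (37 °C, 5% CO2), three wells per concentration, with untreated cells as control. Then 1% MTT was added for 4 h, DMSO added and mixed 15 min, and OD read at 570 nm.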

[6] = MTT cell viability assay, MT-4; assay type: cell-based; conditions: human, MT-4 cells
In short: as §1

MDCK cells = conditions: 48 h, MTT

Row | The value of the fluorescence of GFP synthesized in biosensor cells, Biosensor E. coli/pET36b-gfp (E. coli/pET36b-gfp [2]) | The value of the fluorescence of GFP synthesized in biosensor cells, Biosensor E. coli/pRAC-gfp (E. coli/pRAC-gfp [4]) | Compound | inhibition at 150 µM (E. coli/pRAC-gfp [1]) | Toxic and mutagenic effects on indicator cells E. coli/pET36b-gfp (in words) (E. coli/pET36b-gfp [2]) | inhibition at 150 µM (E. coli/pET36b-gfp [3]) | Toxic and mutagenic effects on indicator cells E. coli/pRAC-gfp (in words) (E. coli/pRAC-gfp [4]) | IC50 at 72 h [5] | IC50 at 72 h [6] | CTD50, cytotoxic concentration; the concentration leading to 50% death of cells (MDCK cells)
1 | 512.7 ± 32.4 conventional units | 171.4 ± 14.5 conventional units | CCN(CC)CC/N=C1\C[C@H]2CC[C@]1(C)C2(C)C [Compound 2, (E)-N^1,N^1-Diethyl-N^2-((1R,4R)-1,7,7-trimethylbicyclo[2.2.1]heptan-2-ylidene)ethane-1,2-diamine] | < 20% | neither toxic nor mutagenic effects | < 20% | neither toxic nor mutagenic effects | – | – | –
2 | 546.9 ± 65.6 conventional units | 168.9 ± 13.5 conventional units | CC[N+](CC)(CCCCC[N+](CC)(CC)CC/N=C1\C[C@H]2CC[C@]1(C)C2(C)C)CC/N=C1\C[C@H]2CC[C@]1(C)C2(C)C [Compound 3a, N^1,N^1,N^5,N^5-Tetraethyl-N^1,N^5-bis(2-((E)-((1R,4R)-1,7,7-trimethylbicyclo[2.2.1]heptan-2-ylidene)amino)ethyl)pentane-1,5-diaminium bromide] | < 20% | neither toxic nor mutagenic effects | < 20% | neither toxic nor mutagenic effects | 95.8 ± 5.6 µM | 57.5 ± 3.8 µM | –
3 | – | – | CC[N+](CC)(CCCCCCCC[N+](CC)(CC)CC/N=C1\C[C@H]2CC[C@]1(C)C2(C)C)CC/N=C1\C[C@H]2CC[C@]1(C)C2(C)C [Compound 3c, N^1,N^1,N^8,N^8-Tetraethyl-N^1,N^8-bis(2-((E)-((1R,4R)-1,7,7-trimethylbicyclo[2.2.1]heptan-2-ylideneamino)ethyl)octane-1,8-diaminium bromide] | – | – | – | – | 67.2 ± 5.9 µM | 69.8 ± 2.7 µM | –
4 | 172.3 ± 6.2 conventional units | 95.9 ± 4.3 conventional units | CC[N+](CC)(CCCCCCCCC[N+](CC)(CC)CC/N=C1\C[C@H]2CC[C@]1(C)C2(C)C)CC/N=C1\C[C@H]2CC[C@]1(C)C2(C)C [Compound 3d, N^1,N^1,N^9,N^9-Tetraethyl-N^1,N^9-bis(2-((E)-((1R,4R)-1,7,7-trimethylbicyclo[2.2.1]heptan-2-ylidene)amino)ethyl)nonane-1,9-diaminium bromide] | – | highly toxic | – | highly toxic | 58.6 ± 3.4 µM | 66 ± 5.3 µM | –
5 | 110.7 ± 7.2 conventional units | 56.9 ± 3.1 conventional units | CC[N+](CC)(CCCCCCCCCC[N+](CC)(CC)CC/N=C1\C[C@H]2CC[C@]1(C)C2(C)C)CC/N=C1\C[C@H]2CC[C@]1(C)C2(C)C [Compound 3e, N^1,N^1,N^10,N^10-Tetraethyl-N^1,N^10-bis(2-((E)-((1R,4R)-1,7,7-trimethylbicyclo[2.2.1]heptan-2-ylidene)amino)ethyl)decane-1,10-diaminium bromide] | – | highly toxic | – | highly toxic | 53.6 ± 2.2 µM | 66.1 ± 4.4 µM | –
6 | 51.3 ± 4.6 conventional units | 49.3 ± 2.1 conventional units | CC[N+](CC)(CCCCCCCCCCCC[N+](CC)(CC)CC/N=C1\C[C@H]2CC[C@]1(C)C2(C)C)CC/N=C1\C[C@H]2CC[C@]1(C)C2(C)C [Compound 3f, N^1,N^1,N^12,N^12-Tetraethyl-N^1,N^12-bis(2-((E)-((1R,4R)-1,7,7-trimethylbicyclo[2.2.1]heptan-2-ylidene)amino)ethyl)dodecane-1,12-diaminium bromide] | – | highly toxic | – | highly toxic | 15.9 ± 1.1 µM | 40.4 ± 3.9 µM | –
7 | 466.46 ± 4.1 conventional units | 170.87 ± 8.9 conventional units | CC[N+](CC)(CC/N=C1\C[C@H]2CC[C@]1(C)C2(C)C)Cc1ccc(C[N+](CC)(CC)CC/N=C2\C[C@H]3CC[C@]2(C)C3(C)C)cc1 [Compound 3g, (R,R,E)-N,N′-(1,4-Phenylenebis(methylene))bis(N,N-diethyl-2-((E)-((1R,4R)-1,7,7-trimethylbicyclo[2.2.1]heptan-2-ylidene)amino)ethanaminium) bromide] | < 20% | neither toxic nor mutagenic effects | < 20% | neither toxic nor mutagenic effects | 54.9 ± 2.6 µM | 40.5 ± 3 µM | –
8 | 535.72 ± 307 conventional units | 189.21 ± 17.7 conventional units | CC[N+](C)(CC)CC/N=C1\C[C@H]2CC[C@]1(C)C2(C)C [Compound 4a, N,N-Diethyl-N-methyl-2-((E)-((1R,4R)-1,7,7-trimethylbicyclo[2.2.1]heptan-2-ylidene)amino)ethanaminium iodide] | < 20% | – | < 20% | – | 58.6 ± 4.6 µM | > 100 µM | –
9 | 547.9 ± 40.8 conventional units | 176.9 ± 16.9 conventional units | CC[N+](CC)(CC)CC/N=C1\C[C@H]2CC[C@]1(C)C2(C)C [Compound 4b, N,N,N-Triethyl-2-((E)-((1R,4R)-1,7,7-trimethylbicyclo[2.2.1]heptan-2-ylidene)amino)ethanaminium bromide] | < 20% | neither toxic nor mutagenic effects | < 20% | neither toxic nor mutagenic effects | > 100 µM | > 100 µM | –

Row | Compound | The value of the fluorescence of GFP synthesized in biosensor cells, Biosensor E. coli/pET36b-gfp (E. coli/pET36b-gfp [2]) | The value of the fluorescence of GFP synthesized in biosensor cells, Biosensor E. coli/pRAC-gfp (E. coli/pRAC-gfp [4]) | inhibition at 150 µM (E. coli/pRAC-gfp [1]) | Toxic and mutagenic effects on indicator cells E. coli/pET36b-gfp (in words) (E. coli/pET36b-gfp [2]) | inhibition at 150 µM (E. coli/pET36b-gfp [3]) | Toxic and mutagenic effects on indicator cells E. coli/pRAC-gfp (in words) (E. coli/pRAC-gfp [4]) | IC50 at 72 h [5] | IC50 at 72 h [6] | CTD50, cytotoxic concentration; the concentration leading to 50% death of cells (MDCK cells)
10 | CC[N+](CC)(CCCCCC[N+](CC)(CC)CC/N=C1\C[C@H]2CC[C@]1(C)C2(C)C)CC/N=C1\C[C@H]2CC[C@]1(C)C2(C)C [Compound 3b, N^1,N^1,N^6,N^6-Tetraethyl-N^1,N^6-bis(2-((E)-((1R,4R)-1,7,7-trimethylbicyclo[2.2.1]heptan-2-ylidene)amino)ethyl)hexane-1,6-diaminium bromide] | 495.5 ± 15.2 conventional units | 186.2 ± 22.9 conventional units | < 20% | neither toxic nor mutagenic effects | < 20% | neither toxic nor mutagenic effects | – | 48.3 ± 3.2 µM | 1712 µM and 1712.3 ± 169.8 µM
11 | CC[N+](CC)(CCCCCCCC[N+](CC)(CC)CC/N=C1\C[C@H]2CC[C@]1(C)C2(C)C)CC/N=C1\C[C@H]2CC[C@]1(C)C2(C)C [Compound 3c] | 165.5 ± 8.1 conventional units | 81.7 ± 3.6 conventional units | – | highly toxic | – | highly toxic | – | – | 552.5 ± 49.1 µM
